Test results from ChEMBL document CHEMBL2086267, “Discovery of N6-phenyl-1H-pyrazolo[3,4-d]pyrimidine-3,6-diamine derivatives as novel CK1 inhibitors using common-feature pharmacophore model based virtual screening and hit-to-lead optimization” (Eur J Med Chem, 2012).

How the values were obtained:
[1] = target: T1, Casein kinase I isoform alpha (Homo sapiens, UniProt P48729); test: Inhibition of CK1 using KRRRALS(p)VASLPGL as substrate after 40 mins by scintillation counter
Target sequence in this assay (P48729 whole entry, canonical isoform): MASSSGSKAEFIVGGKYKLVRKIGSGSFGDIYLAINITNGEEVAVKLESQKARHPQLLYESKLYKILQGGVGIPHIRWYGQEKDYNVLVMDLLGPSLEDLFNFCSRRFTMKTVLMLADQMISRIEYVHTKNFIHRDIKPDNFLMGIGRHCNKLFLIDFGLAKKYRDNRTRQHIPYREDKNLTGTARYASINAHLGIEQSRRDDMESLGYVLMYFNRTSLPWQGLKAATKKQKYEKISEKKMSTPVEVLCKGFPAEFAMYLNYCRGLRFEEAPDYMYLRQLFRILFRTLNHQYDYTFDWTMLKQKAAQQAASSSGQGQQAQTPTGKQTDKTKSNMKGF

[2] = target: Epidermal growth factor receptor (Homo sapiens) (UniProt P00533); test: Inhibition of EGFR at 10 uM
Outline: (§1)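 Kinase inhibition was tested through a commercial kinase profiling service. Each assay was run twice and mean activity calculated.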

[3] = target: Fibroblast growth factor receptor 2 (Homo sapiens) (UniProt P21802); test: Inhibition of FGFR2 at 10 uM; outline: as §1
[4] = target: T1, Casein kinase I isoform alpha; test: Inhibition of CK1 using KRRRALS(p)VASLPGL as substrate at 10 uM after 40 mins by scintillation counter
Outline: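 Radiometric CK1 assay with substrate KRRRALS(p)VASLPGL and [γ-³³P]ATP plus 10 mM Mg acetate, in 20 mM MOPS, 1 mM EDTA, 0.01% Brij-35 and 5% glycerol. Reactions were spotted onto P30 filtermat, washed three times for 5 min in 75 mM phosphoric acid and once in methanol, dried, then scintillation counted. Run twice; mean activity reported.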

[5] = target: Vascular endothelial growth factor receptor 2 (Homo sapiens) (UniProt P35968); test: Inhibition of KDR at 10 uM; outline: as §1
[6] = target: Platelet-derived growth factor receptor alpha (Homo sapiens) (UniProt P16234); test: Inhibition of PDGFRalpha at 10 uM; outline: as §1
[7] = target: Hepatocyte growth factor receptor (Homo sapiens) (UniProt P08581); test: Inhibition of Met at 10 uM; outline: as §1
Sequence of Hepatocyte growth factor receptor (Homo sapiens) (P08581 whole entry): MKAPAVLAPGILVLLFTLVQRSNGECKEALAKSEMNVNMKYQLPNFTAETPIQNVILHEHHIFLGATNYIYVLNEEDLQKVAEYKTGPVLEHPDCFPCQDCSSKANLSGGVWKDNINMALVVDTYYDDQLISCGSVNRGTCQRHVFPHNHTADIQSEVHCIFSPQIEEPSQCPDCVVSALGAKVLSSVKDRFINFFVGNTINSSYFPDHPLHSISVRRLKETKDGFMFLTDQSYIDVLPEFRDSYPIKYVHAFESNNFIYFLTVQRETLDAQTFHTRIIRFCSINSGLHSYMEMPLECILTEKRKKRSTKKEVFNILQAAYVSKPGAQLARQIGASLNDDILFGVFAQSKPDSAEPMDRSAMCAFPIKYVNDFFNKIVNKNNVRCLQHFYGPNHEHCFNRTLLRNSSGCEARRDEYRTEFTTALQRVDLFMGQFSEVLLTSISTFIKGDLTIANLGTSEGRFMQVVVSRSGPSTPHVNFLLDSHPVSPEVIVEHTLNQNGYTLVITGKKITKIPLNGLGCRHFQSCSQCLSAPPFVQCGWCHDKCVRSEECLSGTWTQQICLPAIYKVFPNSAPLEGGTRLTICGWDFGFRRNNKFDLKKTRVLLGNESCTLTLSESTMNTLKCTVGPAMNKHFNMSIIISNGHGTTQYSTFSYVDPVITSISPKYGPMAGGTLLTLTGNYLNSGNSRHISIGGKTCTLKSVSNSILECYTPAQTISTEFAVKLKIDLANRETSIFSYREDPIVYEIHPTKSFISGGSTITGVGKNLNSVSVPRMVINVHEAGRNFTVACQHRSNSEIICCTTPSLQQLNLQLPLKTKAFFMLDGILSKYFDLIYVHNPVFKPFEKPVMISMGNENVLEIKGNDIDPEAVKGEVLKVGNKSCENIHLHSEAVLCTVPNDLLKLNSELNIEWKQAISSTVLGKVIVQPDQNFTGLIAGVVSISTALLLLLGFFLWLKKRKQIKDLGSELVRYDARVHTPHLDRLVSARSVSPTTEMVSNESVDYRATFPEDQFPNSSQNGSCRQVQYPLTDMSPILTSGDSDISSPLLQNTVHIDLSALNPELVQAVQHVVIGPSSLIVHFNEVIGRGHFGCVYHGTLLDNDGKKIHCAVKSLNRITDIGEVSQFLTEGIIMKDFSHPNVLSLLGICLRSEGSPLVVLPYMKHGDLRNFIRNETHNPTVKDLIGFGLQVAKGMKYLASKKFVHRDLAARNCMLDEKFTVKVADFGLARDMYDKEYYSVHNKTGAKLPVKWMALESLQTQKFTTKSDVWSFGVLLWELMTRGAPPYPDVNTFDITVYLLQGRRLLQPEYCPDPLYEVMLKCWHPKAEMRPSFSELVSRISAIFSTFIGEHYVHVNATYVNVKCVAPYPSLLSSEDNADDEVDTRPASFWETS

[8] = target: ALK tyrosine kinase receptor (Homo sapiens) (UniProt Q9UM73); test: Inhibition of ALK at 10 uM; outline: as §1
Sequence of ALK tyrosine kinase receptor (Homo sapiens) (Q9UM73 19-1620 limits assumed): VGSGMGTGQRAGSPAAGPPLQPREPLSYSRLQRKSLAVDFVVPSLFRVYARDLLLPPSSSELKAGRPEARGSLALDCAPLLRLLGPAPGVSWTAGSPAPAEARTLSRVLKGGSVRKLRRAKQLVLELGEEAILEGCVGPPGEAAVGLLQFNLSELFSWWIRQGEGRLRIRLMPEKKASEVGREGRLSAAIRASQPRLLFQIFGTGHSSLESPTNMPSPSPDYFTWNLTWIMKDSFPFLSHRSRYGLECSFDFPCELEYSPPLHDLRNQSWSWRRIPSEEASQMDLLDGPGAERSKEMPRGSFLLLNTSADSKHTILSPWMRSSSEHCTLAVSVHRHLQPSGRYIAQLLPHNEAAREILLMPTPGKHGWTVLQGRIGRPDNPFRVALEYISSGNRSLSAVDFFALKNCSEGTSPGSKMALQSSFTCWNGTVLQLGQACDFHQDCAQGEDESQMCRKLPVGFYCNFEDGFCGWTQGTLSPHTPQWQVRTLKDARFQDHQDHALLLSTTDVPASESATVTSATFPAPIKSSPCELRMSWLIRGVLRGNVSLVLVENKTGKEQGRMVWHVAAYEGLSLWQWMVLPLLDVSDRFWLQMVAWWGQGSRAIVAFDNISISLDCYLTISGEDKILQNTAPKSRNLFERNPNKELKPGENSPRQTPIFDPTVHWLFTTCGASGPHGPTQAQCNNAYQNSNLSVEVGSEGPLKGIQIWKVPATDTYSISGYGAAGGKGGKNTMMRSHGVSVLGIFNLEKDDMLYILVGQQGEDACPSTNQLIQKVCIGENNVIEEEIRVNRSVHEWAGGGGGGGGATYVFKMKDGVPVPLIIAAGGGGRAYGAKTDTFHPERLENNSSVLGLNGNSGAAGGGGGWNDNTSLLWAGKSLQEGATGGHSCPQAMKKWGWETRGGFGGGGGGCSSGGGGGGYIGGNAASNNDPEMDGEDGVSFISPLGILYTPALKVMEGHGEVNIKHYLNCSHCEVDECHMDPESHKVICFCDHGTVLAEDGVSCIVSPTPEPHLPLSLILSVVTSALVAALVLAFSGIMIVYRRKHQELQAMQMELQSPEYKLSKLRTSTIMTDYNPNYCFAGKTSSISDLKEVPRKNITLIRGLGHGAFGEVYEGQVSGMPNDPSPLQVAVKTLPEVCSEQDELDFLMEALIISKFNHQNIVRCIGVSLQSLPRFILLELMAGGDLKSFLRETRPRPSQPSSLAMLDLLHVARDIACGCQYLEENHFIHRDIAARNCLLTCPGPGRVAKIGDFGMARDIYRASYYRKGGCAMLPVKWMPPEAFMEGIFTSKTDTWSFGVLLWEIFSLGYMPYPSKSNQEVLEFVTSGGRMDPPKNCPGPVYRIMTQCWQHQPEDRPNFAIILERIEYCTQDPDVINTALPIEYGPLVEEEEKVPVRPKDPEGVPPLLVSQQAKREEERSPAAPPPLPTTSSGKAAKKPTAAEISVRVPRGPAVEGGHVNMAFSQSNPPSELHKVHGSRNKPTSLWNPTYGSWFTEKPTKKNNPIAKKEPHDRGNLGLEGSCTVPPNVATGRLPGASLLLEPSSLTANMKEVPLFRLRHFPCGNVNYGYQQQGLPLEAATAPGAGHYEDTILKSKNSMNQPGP

[9] = target: Serine/threonine-protein kinase PLK1 (Homo sapiens) (UniProt P53350); test: Inhibition of Plk1 at 10 uM; outline: as §1
[10] = target: Cyclin-dependent kinase 1 (Homo sapiens) (UniProt P06493); test: Inhibition of CDK1 at 10 uM; outline: as §1
Sequence of Cyclin-dependent kinase 1 (Homo sapiens) (P06493 whole entry, looked up): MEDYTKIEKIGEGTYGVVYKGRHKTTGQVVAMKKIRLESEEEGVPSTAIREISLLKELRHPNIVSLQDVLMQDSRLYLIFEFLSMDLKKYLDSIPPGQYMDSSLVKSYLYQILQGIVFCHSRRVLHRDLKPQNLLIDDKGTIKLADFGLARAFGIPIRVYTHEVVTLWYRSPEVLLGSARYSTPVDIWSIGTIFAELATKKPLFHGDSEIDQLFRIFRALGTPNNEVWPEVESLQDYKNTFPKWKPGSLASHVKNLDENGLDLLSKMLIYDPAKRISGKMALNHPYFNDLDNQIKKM

[11] = target: Glycogen synthase kinase-3 alpha (Homo sapiens) (UniProt P49840); test: Inhibition of GSK3alpha at 10 uM; outline: as §1
Sequence of Glycogen synthase kinase-3 alpha (Homo sapiens) (P49840 2-483 limits assumed): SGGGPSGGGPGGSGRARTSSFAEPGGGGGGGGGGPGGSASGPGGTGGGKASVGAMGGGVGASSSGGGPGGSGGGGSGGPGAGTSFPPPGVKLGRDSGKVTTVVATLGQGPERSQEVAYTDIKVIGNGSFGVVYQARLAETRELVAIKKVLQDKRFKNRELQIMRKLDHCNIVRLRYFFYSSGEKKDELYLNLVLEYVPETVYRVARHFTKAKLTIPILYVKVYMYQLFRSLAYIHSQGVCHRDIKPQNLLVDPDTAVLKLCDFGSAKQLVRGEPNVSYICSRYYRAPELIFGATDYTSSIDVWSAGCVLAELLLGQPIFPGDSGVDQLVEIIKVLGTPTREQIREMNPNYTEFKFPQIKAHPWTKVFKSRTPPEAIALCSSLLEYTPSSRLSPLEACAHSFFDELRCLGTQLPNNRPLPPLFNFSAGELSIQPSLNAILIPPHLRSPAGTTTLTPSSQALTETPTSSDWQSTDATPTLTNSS

[12] = target: Tyrosine-protein kinase receptor UFO (Homo sapiens) (UniProt P30530); test: Inhibition of Axl at 10 uM; outline: as §1
[13] = target: Receptor-type tyrosine-protein kinase FLT3 (Homo sapiens) (UniProt P36888); test: Inhibition of Flt3 at 10 uM; outline: as §1
Sequence of Receptor-type tyrosine-protein kinase FLT3 (Homo sapiens) (P36888 whole entry): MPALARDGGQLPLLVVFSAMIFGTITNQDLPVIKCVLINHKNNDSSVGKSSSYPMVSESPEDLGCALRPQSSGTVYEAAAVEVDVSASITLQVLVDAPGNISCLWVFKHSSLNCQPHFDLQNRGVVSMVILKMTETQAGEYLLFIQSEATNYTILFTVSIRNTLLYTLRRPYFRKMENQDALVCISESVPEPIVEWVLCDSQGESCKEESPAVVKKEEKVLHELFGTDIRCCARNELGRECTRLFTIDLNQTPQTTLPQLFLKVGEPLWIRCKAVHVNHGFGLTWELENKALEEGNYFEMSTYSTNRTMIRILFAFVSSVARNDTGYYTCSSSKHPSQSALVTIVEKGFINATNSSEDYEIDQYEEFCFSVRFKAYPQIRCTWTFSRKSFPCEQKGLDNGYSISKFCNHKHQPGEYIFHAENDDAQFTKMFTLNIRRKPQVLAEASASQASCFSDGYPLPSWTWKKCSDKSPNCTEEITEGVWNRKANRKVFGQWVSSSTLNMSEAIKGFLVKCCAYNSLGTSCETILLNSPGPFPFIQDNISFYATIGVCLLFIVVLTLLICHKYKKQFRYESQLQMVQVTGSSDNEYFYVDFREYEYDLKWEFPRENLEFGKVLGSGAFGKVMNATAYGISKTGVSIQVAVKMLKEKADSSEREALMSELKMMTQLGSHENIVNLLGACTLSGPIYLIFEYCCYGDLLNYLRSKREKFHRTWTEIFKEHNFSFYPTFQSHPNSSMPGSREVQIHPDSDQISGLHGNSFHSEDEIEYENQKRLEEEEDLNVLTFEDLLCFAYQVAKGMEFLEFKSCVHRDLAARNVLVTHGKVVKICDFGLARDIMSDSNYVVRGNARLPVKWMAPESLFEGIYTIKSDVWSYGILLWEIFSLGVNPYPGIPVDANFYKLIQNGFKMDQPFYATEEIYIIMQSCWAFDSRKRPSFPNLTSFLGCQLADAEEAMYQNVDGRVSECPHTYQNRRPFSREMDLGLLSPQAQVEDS

[14] = target: Serine/threonine-protein kinase mTOR (Homo sapiens) (UniProt P42345); test: Inhibition of mTOR at 10 uM; outline: as §1

With `Nc1[nH]nc2nc(Nc3cccc(NC(=O)Nc4ccc(F)c(Cl)c4)c3)ncc12` the IC50 [1] was 78 nM.
Compound `Nc1n[nH]c2nc(Nc3ccc(NC(=O)Nc4ccc(F)c(Cl)c4)cc3)ncc12` has an IC50 [1] greater than 10000 nM.
In the case of `COc1cc(OC)c(C=C2C(O)=Nc3ccccc32)c(OC)c1` [IC261], the IC50 [1] is reported as 1000 nM.
`CC[C@H](CO)Nc1nc(Nc2cccc(-c3ccccn3)c2)c2ncn(C(C)C)c2n1` was tested, and the IC50 [1] was 14 nM.
Work on `C[C@@H](NC(=O)Nc1ccc(Nc2ncc3c(N)n[nH]c3n2)cc1)c1ccccc1` yielded an IC50 [1] greater than 10000 nM.
`Nc1n[nH]c2nc(Nc3cccc(NC(=O)Nc4ccc(F)c(Cl)c4)c3)ncc12` gave an inhibition [2] of 92%, an inhibition [3] of 35% and an inhibition [4] of 100%. For the same compound, the inhibition [5] was 96%, the inhibition [6] was 82% and the inhibition [7] was 99%. It also gave an inhibition [8] of 26%, an inhibition [9] of 0% and an inhibition [10] of 42%. It also gave an inhibition [11] of 34%, an inhibition [12] of 46% and an inhibition [13] of 90%. The inhibition [14] was 0%.
For `NCCNS(=O)(=O)c1ccc(Cl)c2ccncc12`, the IC50 [1] was 10000 nM.
With `CC(C)(C)c1cc(NC(=O)Nc2cccc(Nc3ncc4c(N)n[nH]c4n3)c2)n[nH]1` the IC50 [1] was 142 nM.
Compound `C[C@@H](NC(=O)Nc1cccc(Nc2ncc3c(N)[nH]nc3n2)c1)c1ccccc1` has an IC50 [1] of 2470 nM.
